The values below come from PubChem BioAssay.

SMILES strings stand for the structures. Activity calls are given as the source filed them.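 How the source made its calls, unless noted: active means a full or partial loss of lipid-probe fluorescence in the fish gall bladder, intestine or both, judged by eye; inactive means no fluorescence loss, or compound toxic to the fish.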

Experiment [1] in a line: inhibitors of TNFa-induced NFkB p65 translocation, primary screen, imaging, HUVEC, MLSMR starter and 10KST1 sets (AID 438;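 active means inhibition above 20% together with a positive visual image hit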;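 further: compound added about 3h40 before a 20 min TNFalpha stimulation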;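 on inhibition: signal is the nuclear over cytoplasmic p65 intensity ratio per well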). Conditions: HUVEC TNFa-induced p65 nuclear translocation; cell count: measured here: nuclei count (cytotoxicity indicator), at 2.08 µM; inhibition: at 2 µM, stronger effect = higher value, 0% TNFa-plus-vehicle, 100% no-TNFa wells.
The nature of experiment [2]: endothelial E-selectin expression blockers – imaging, HUVEC, immunofluorescence, MLSMR starter and 10KST1 sets, primary screen (AID 487;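 active means visually confirmed hit in the image check and inhibition above 20%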;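 on inhibition: signal is fraction of cell area covered by stained E-selectin grains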;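 on nuclei count: 100% = median nuclei count of all wells on the same plate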). Conditions: HUVEC TNFalpha-induced E-selectin immunofluorescence imaging, at 2 µM; inhibition: stronger effect = higher value; nuclei count: measured here: cell number, toxicity.
Experiment [3] is described as follows: Primary imaging screen for DUSP6 inhibitors that restore phospho-Erk in transfected HeLa cells, chemical complementation (AID 609;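 active means compounds giving at least 50% inhibition in the cell-based MKP-3 phosphatase rescue imaging test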;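 on inhibition: phospho-Erk level distribution per well compared with pooled transfected vehicle control wells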). Conditions: HeLa MKP-3 transfected, phospho-Erk imaging KS statistic, at 10 µM, cells stimulated with TPA for 15 min.
Experiment [4] addresses Dual specificity protein phosphatase 6 (Homo sapiens) (UniProt Q16828). The experiment is described as above. Conditions: HeLa MKP-3 transfected, phospho-Erk imaging KS statistic; at 10 µM; stronger effect = higher value; cells stimulated with TPA for 15 min.
The target of experiment [5] is Voltage-gated potassium channel subunit beta-2 (Rattus norvegicus) (UniProt P62483). As to the kind of experiment: inhibitors of rat Kvbeta2 reductase activity – biochemical, NADPH fluorescence, primary screen (AID 622;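 active means fluorescence slope higher than the sample average by over 3 SD, cut at about -0.22 in these data, passing the limit was not always enough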;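 further: slope of raw intensity against log time taken from 70 to 1610 s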). Conditions: recombinant KvBeta, 4-cyanobenzaldehyde reduction, at 10 µM, stronger effect = higher value.
Experiment [6] has the same target. Briefly: enhancers of rat Kvbeta2 NADPH turnover – biochemical, NADPH fluorescence, primary screen (AID 623;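 active means NADPH fluorescence slope more negative than the mean of all samples by about 3 SD, 99.7% confidence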;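 further: fluorescence intensity change per second fitted from 20 to 320 s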). Conditions: Recombinant KvBeta, NADPH fluorescence decrease slope, 10 min; at 10 µM; stronger effect = lower value.
For experiment [7], the target named is Alpha-2C adrenergic receptor (Homo sapiens) (UniProt P18825). As to the kind of experiment: compounds altering alpha2C-coupled GIRK flux – cell-based, HEK293 alpha2C/GIRK1/2, thallium flux, primary screen (AID 624;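 active means fluorescence slope after compound addition differing from the mean of all screened samples at 99.7% confidence, in either direction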;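 further: slope of fluorescence ratio to pre-addition baseline per second over 15 to 24 s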). Conditions: thallium flux BTC fluorescence, at 10 µM, actives lie on both sides.
Experiment [8] can be described thus: inhibitors of larval lipid processing in zebrafish, primary screen, whole organism, PED6 fluorescence, gall bladder and intestine (AID 686).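 Further: larvae 5 to 7 days old with five fish per well; signal comes from phospholipase A2 cleavage of quenched PED6 carried via bile; overnight exposure to compound and PED6 before scoring.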 Conditions: Zebrafish larvae PED6 lipid processing, fluorescence scoring; screened at 20 µM (by protocol). In a few lines: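 Also added: quenched phospholipase substrate PED6, 100 nM final, ingested by larvae; System: zebrafish larvae, 5-7 d; Quantity: 5 larvae per well; Compound: 20 µM single dose; Schedule: overnight compound and PED6 incubation; Read-out: visual per-well fluorescence inhibition score; Measured by: By-eye fluorescence microscopy; Medium: E3.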

Experiment [9] is described as follows: loss of swimming-algae plug formation – whole organism, Chlamydomonas reinhardtii, WT vs cilia-less mutant, absorbance, 96-well, primary screen (AID 463189;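 active means inhibition at or above 50% relative to wild type and mutant plate controls; inactive means inhibition below 50%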;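 further: 0% = wild type cc124 cells in DMSO and 100% = ciliumless bld1 mutant cells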). Conditions: Chlamydomonas reinhardtii gravitaxis, OD600 absorbance, 2 days; at 10 µM; stronger effect = higher value.
Setting [10] is: measured here: cell density z-score.
Setting [11] is: measured here: nuclear c-Myc green intensity z-score.
Where [12] appears, read: measured here: nuclear pErk red intensity z-score, stronger effect = higher value.

Dual specificity protein phosphatase 6 (Homo sapiens), sequence (Q16828 whole entry, looked up): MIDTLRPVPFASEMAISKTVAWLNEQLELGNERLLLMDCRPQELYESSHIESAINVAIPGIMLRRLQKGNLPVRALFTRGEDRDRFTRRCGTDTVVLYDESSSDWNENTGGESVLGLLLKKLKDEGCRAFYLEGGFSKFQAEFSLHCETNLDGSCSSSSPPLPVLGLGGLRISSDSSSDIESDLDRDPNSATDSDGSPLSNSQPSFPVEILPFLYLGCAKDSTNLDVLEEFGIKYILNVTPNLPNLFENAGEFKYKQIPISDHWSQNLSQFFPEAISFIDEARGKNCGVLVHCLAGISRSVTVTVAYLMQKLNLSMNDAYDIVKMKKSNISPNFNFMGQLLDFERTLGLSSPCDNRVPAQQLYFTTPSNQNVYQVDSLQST
Alpha-2C adrenergic receptor (Homo sapiens), sequence (P18825 whole entry, looked up): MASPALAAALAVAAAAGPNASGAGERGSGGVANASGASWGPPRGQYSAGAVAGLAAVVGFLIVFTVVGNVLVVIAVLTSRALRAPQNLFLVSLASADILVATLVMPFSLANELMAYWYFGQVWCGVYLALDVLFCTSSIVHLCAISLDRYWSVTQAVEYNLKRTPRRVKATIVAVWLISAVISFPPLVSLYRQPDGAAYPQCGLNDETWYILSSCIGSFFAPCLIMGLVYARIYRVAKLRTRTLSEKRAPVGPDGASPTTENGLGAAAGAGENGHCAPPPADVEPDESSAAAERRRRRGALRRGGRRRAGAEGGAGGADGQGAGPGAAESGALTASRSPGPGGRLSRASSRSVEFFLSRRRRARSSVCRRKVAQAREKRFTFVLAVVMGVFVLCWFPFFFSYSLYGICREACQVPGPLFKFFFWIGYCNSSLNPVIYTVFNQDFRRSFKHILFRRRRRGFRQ
Voltage-gated potassium channel subunit beta-2 (Rattus norvegicus), sequence (P62483 whole entry, looked up): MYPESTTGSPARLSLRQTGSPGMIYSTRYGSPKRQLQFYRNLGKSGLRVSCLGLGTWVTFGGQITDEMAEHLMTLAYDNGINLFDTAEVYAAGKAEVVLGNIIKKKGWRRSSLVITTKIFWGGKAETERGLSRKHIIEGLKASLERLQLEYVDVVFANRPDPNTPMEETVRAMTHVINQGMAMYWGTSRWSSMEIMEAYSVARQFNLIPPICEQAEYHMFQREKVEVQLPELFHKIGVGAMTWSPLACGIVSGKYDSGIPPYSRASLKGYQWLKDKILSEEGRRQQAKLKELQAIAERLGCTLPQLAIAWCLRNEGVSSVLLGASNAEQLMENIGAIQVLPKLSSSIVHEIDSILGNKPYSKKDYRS

With `N#CC1=C(N)N2C(=C(C#N)C1c1ccccc1)Sc1ccccc12` (centres undefined), in [1], the cell count was 653. For the same molecule, the inhibition (as a rule, the change of the read-out against control, counted positive when it falls) in experiment [1] is -14.8% (inactive); in experiment [2] it was 9.7% (inactive); in [4] it was 17.7% (inactive); in [9] it was 44.9% (inactive). In [2], this molecule displayed a nuclei count of 116%. Further, the z-score in [3] (setting [10]) is 1.49; in experiment [3] (setting [11]), -0.461; in experiment [3] (setting [12]), -0.35. Further, the fluorescence slope in [5] was -0.452 (inactive). Also, the NADPH fluorescence slope in experiment [6] was -9.4e-06 (inactive). Further, the slope in experiment [7] is 0.0107 (inactive). In addition, the outcome in [8] was inactive.

Turning to `COCCOC(=O)c1c(C)nc(SCC(=O)Nc2ccc(C)cc2)c(C#N)c1-c1ccco1`, in experiment [1], the cell count came to 403. Further, the inhibition in experiment [1] is 0.9% (inactive); in [2] it was -123% (inactive); in [4] it was -2.59% (inactive); in experiment [9] it was 7.49% (inactive). The molecule further displayed a nuclei count in [2] of 124%. Also, the z-score in experiment [3] (setting [10]) was 1.33; in [3] (setting [11]) it was 0.851; in experiment [3] (setting [12]), -1.03. For the same molecule, the fluorescence slope in experiment [5] is -0.446 (inactive). Also, the NADPH fluorescence slope in experiment [6] was -8.7e-05 (inactive). The slope in [7] is 0.00716 (inactive). The call in [8] was inactive.

Consider `C=CCOC(=O)C1=C(C)OC(N)=C(C#N)C1c1ccoc1` (centres undefined), for which the cell count in experiment [1] came out at 564. The inhibition in experiment [1] is 2.9% (inactive); in experiment [2], -24.3% (inactive); in [4] it was 2.46% (inactive); in experiment [9] it was 26.4% (inactive). The same molecule gave a nuclei count in [2] of 166%. Moreover, the results for the z-score in experiment [3] (setting [10]), in experiment [3] (setting [11]) and in experiment [3] (setting [12]) were -0.735, -0.099 and 0.124, respectively. Also, the fluorescence slope in experiment [5] is -0.32 (inactive). Besides, the NADPH fluorescence slope in experiment [6] was 2.2e-05 (inactive). Also, the slope in [7] was 0.00536 (inactive). Also, the call in experiment [8] was inactive.

Consider `CCCCNC(=O)c1cc2n(n1)C(C(F)(F)F)CC(c1ccccc1)N2` (centres undefined), for which the cell count in [1] came to 519. The inhibition in experiment [1] was -6.4% (inactive); in experiment [2], -41.1% (inactive); in [4], 1.75% (inactive); in [9], -3.15% (inactive). Moreover, the nuclei count in [2] was found to be 107%. For the same molecule, the values for the z-score in [3] (setting [10]), in experiment [3] (setting [11]) and in experiment [3] (setting [12]) were -0.754, -0.242 and 0.464, respectively. The fluorescence slope in experiment [5] is -0.529 (inactive). In addition, the NADPH fluorescence slope in [6] is -5.9e-05 (inactive). The slope in [7] was 0.00405 (inactive). Further, the call in experiment [8] was inactive.

For the molecule `N#CC1=C(SCc2ccccc2)NC2=C(C(=O)CCC2)C1c1ccc2c(c1)OCO2` (centres undefined), the cell count in [1] came out at 490. Besides, the inhibition in [1] was -28.9% (inactive); in experiment [2] it was -54.8% (inactive); in [4], -4.27% (inactive); in experiment [9] it was -2.38% (inactive). The molecule also showed a nuclei count in [2] of 138%. Further, the results for the z-score in [3] (setting [10]), in experiment [3] (setting [11]) and in [3] (setting [12]) were 0.352, -1.14 and -1.35, respectively. Also, the fluorescence slope in experiment [5] is -0.525 (inactive). Moreover, in experiment [6], the NADPH fluorescence slope was -5.3e-05 (inactive). For the same molecule, the slope in experiment [7] is 0.0074 (inactive). Also, the molecule was called inactive in experiment [8].

For the molecule `CCOC(=O)c1ccc(NC(=O)CCC(CC)C(=O)O)cc1` (centres undefined), in [1], the cell count was 402. In addition, the inhibition in experiment [1] was -23.7% (inactive); in experiment [2], -228% (inactive); in [4], 27.7% (inactive); in [9] it was -1.41% (inactive). Also, the nuclei count in experiment [2] is 167%. Further, the results for the z-score in [3] (setting [10]), in [3] (setting [11]) and in experiment [3] (setting [12]) were 1.04, -1.56 and -0.382, respectively. Besides, the fluorescence slope in experiment [5] is -0.349 (inactive). The NADPH fluorescence slope in experiment [6] is -9.3e-06 (inactive). Further, the slope in [7] is 0.00545 (inactive). Moreover, the outcome in experiment [8] was inactive.

Take `CNc1nc(C)c(C#N)cc1C(C)=O`: the cell count in experiment [1] was found to be 481. Moreover, the inhibition was -11.7% (inactive) in experiment [1], 8.2% (inactive) in experiment [2], 5.65% (inactive) in [4] and 26.6% (inactive) in experiment [9]. This molecule returned a nuclei count in experiment [2] of 166%. In addition, the figures for the z-score in experiment [3] (setting [10]), in experiment [3] (setting [11]) and in [3] (setting [12]) were 0.906, -0.478 and -0.65, respectively. In [5], the fluorescence slope is -0.513 (inactive). Besides, in experiment [6], the NADPH fluorescence slope is -9.4e-05 (inactive). For the same molecule, the slope in experiment [7] is 0.00563 (inactive). Further, in experiment [8], the outcome was inactive.

Consider `Nc1nnc(CC2=CCCCC2)s1`, for which the cell count in experiment [1] was 579. Also, the inhibition in experiment [1] was -13.4% (inactive); in experiment [2] it was 28.3% (inactive); in experiment [4] it was -9.66% (inactive); in [9], 8.68% (inactive). In experiment [2], this molecule came in with a nuclei count of 152%. The z-score is -0.93 in [3] (setting [10]), 0.818 in experiment [3] (setting [11]) and -0.135 in experiment [3] (setting [12]). Besides, the fluorescence slope in experiment [5] was -0.396 (inactive). Besides, the NADPH fluorescence slope in experiment [6] is -3.4e-05 (inactive). Moreover, the slope in experiment [7] was 0.00749 (inactive). Also, the result in experiment [8] was inactive.

For the molecule `COc1ccc(C(=O)C(CN2CCCC2)c2ccccc2)cc1` (centres undefined), in [1], the cell count is 653. Also, the inhibition is -4.3% (inactive) in [1], 0.2% (inactive) in experiment [2], 1.75% (inactive) in [4] and 5.7% (inactive) in experiment [9]. In addition, the nuclei count in experiment [2] amounted to 178%. Also, the z-score in [3] (setting [10]) was -0.885; in experiment [3] (setting [11]) it was 0.507; in experiment [3] (setting [12]), 1.21. Further, the fluorescence slope in experiment [5] is -0.521 (inactive). For the same molecule, the NADPH fluorescence slope in experiment [6] was -8.7e-05 (inactive). The slope in experiment [7] was 0.00506 (inactive). Also, the result in experiment [8] was inactive.

In the case of `C=C(c1ccc(OCCO)cc1)c1ccc(OCCO)cc1`, the cell count in experiment [1] was 323. In addition, the inhibition was -11% (inactive) in experiment [1], -16.1% (inactive) in [2], 1.6e-07% (inactive) in [4] and 13.7% (inactive) in experiment [9]. The nuclei count in [2] came out at 129%. Moreover, the values for the z-score in experiment [3] (setting [10]), in experiment [3] (setting [11]) and in experiment [3] (setting [12]) were 0.426, 0.397 and -0.652, respectively. In addition, the fluorescence slope in experiment [5] is -0.405 (inactive). Also, the NADPH fluorescence slope in experiment [6] was -0.000129 (inactive). Besides, the slope in experiment [7] is 0.00576 (inactive). In addition, in experiment [8], the outcome was inactive.

Turning to `CC(C)(C)C1=Nn2c(nnc2-c2ccco2)SC1`, the cell count in [1] worked out at 663. Further, the inhibition in [1] was -3.7% (inactive); in experiment [2], -70.4% (inactive); in experiment [4], -6.06% (inactive); in experiment [9] it was -3.69% (inactive). Moreover, the nuclei count in [2] worked out at 165%. Besides, the z-score is -0.164 in experiment [3] (setting [10]), 0.534 in experiment [3] (setting [11]) and -0.139 in experiment [3] (setting [12]). The fluorescence slope in [5] is -0.423 (inactive). Also, the NADPH fluorescence slope in [6] is -0.000133 (inactive). The slope in experiment [7] is 0.00705 (inactive). The outcome in [8] was inactive.

Turning to `COc1ccc(/C(O)=C2/C(=O)C(=O)N(c3ncccn3)C2c2ccc(OC)c(OC)c2)cc1` (centres undefined), the cell count in [1] was 584. For the same molecule, the inhibition in experiment [1] was -2.6% (inactive); in [2] it was -34.9% (inactive); in [4], 0.671% (inactive); in experiment [9] it was 3.9% (inactive). The molecule also displayed a nuclei count in experiment [2] of 176%. The z-score is -1.58 in experiment [3] (setting [10]), 0.795 in [3] (setting [11]) and 2.34 in experiment [3] (setting [12]). The fluorescence slope in experiment [5] is -0.352 (inactive). Besides, in experiment [6], the NADPH fluorescence slope was -4.6e-05 (inactive). Also, the slope in [7] is 0.0049 (inactive). Moreover, the molecule was classed as inactive in [8].

`CCCOc1ccc(C(C)=O)cc1CSCCC#N`: the cell count in experiment [1] came to 298. Moreover, the inhibition is -26.4% (inactive) in experiment [1], -186% (inactive) in [2], 7.01% (inactive) in experiment [4] and 17.2% (inactive) in [9]. For the same molecule, the nuclei count in experiment [2] worked out at 136%. Moreover, the results for the z-score in experiment [3] (setting [10]), in experiment [3] (setting [11]) and in [3] (setting [12]) were -0.222, -1.52 and 0.779, respectively. The fluorescence slope in experiment [5] was -0.462 (inactive). Also, the NADPH fluorescence slope in experiment [6] was -0.000379 (inactive). In addition, the slope in experiment [7] was 0.00586 (inactive). Besides, in experiment [8], the result was inactive.
